Measurements gathered from unrelated publications.

SMILES | system | setting | endpoint | value
COCc1nn(Cc2ccc(Cn3ccccc3=O)cc2)cc1C(=O)NCc1nccc(OC)c1F | male beagle dog, plasma | intravenous, 1 mg/kg | Vd | < 1 L
Cc1nnc2sc(C(=O)NCc3ccc(-c4cccnc4F)cc3)c(N)c2c1C | dog, plasma | intravenous | Vd | 0.7 L/kg
COc1ccnc(CNC(=O)c2cn(Cc3ccc(Cn4ccccc4=O)cc3)nc2C(F)(F)F)c1F | male beagle dog, plasma | intravenous, 1 mg/kg | Vd | < 1 L
CN1CCC(c2ccccc2CC(C)(C)Nc2nc(N3CCOCC3)nc(-n3c(C(F)F)nc4ccccc43)n2)CC1 | dog, plasma | intravenous, 2 mg/kg, single dose | Vd | 9.7 L/kg
Oc1c(-n2ccnn2)cnn1-c1cc(N2CCOCC2)ncn1 | female dog, plasma | intravenous, 3 mg/kg | Vd | 0.78 L/kg
O=C(NCCN1CCCC1)c1cc(-c2ccc(CN3CCOCC3)cc2)nc2ccc(F)cc12 | male beagle dog, blood | intravenous, 1 mg/kg | Vd | 30 L/kg
CCn1c(=O)c(-c2cc(NC(=O)Nc3ccccc3)c(F)cc2Br)cc2cnc(NC)cc21 | beagle dog, plasma | oral, 5 mg/kg, single dose | Vd/F | 12.7 L/kg
CC[C@@H]1CN(C(=O)NCC(F)(F)F)C[C@@H]1c1cnc2cnc3[nH]ccc3n12 | beagle dog, plasma | oral, 1 mg/kg, single dose | Vd/F | 29.1 L/kg
C=CC(=O)Nc1cc(Nc2nccc(Nc3cc(Cl)c(F)cc3C(C)(C)O)n2)c(OC)cc1N1CC[C@@H](N(C)C)C1 | beagle dog, plasma | intravenous, 1 mg/kg | Vd | 29.5 L/kg
